# From PubChem
# This is a sample that favours compounds with a hit; in the whole collection about 3.4% have one here.
# GPR7 antagonist: GPR7 receptor antagonists, primary screen, cell-based, fluorescence, single concentration. 290,000 tested, 1.1% active. AID 1861, 2009. inhibition, % at 4.4 µM. GPR7-expressing cells, fluorescence antagonist assay; in the data active = inhibition above about 16%, passing the limit was not always enough;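 note: cells stimulated with the agonist NPW; 0% = agonist with vehicle and 100% = vehicle without agonist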
# TRPML3 agonist: human TRPML3 channel agonists, primary screen, cell-based, HEK293 TRPML3-YFP, Fluo-8 calcium fluorescence, 3 µM | 100% = the carbachol control signal | 220,000 tested, 0.29% active | activation, % at 3 µM | AID 1448, 2008;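 active = activation above its plate's cutoff, the mean activation of the plate's test wells plus 3 SD, cut at about 12% in these data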;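 note: 0% = DMSO only wells and 100% = carbachol wells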
# Target sequence (Q8TDD5 whole entry, looked up): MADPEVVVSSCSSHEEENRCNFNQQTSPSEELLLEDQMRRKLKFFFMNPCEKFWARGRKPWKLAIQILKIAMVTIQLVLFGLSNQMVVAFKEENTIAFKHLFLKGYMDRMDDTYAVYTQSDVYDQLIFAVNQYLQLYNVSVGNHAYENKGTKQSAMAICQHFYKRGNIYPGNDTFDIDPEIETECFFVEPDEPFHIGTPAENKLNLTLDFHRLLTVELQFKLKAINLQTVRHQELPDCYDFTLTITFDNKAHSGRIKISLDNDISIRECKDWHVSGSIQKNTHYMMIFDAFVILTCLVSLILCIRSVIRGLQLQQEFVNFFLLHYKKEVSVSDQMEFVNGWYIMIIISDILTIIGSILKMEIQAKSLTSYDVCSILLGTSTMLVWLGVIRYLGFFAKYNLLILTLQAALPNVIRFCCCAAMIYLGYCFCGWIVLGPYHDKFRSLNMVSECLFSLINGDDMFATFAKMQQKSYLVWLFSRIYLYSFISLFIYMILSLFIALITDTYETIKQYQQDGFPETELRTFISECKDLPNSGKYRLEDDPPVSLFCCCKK
#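 Test system – HEK293 line with stable expression of human TRPML3-YFP channel · Control set – carbachol 87 µM final as high control (100%), DMSO as low control (0%) · Signal – Fluo-8 calcium dye fluorescence, ex 470-495, em 515-575 nm · Incubation – 1-h 37 °C dye load, 5-s basal, 120-s post-compound reads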
# LANA-H2B inh: blockers of LANA interaction with H2A/H2B – biochemical, FP readout, HTS, primary screen | Protein LANA1 (Human herpesvirus 8 type P (isolate GK18)), Q9QR71 | cell-free LANA-H2A/H2B peptide, fluorescence polarization | inhibition, % (concentration not given with the values) | 320,000 tested, 0.6% active; in the data active = inhibition mostly above about 10%, no sharp cut-off; inactive = mostly below about 6.7%
# TAAR1 antagonist: human TAAR1 antagonists, primary screen, Fluo-8 calcium fluorescence, CHO RD-HGA16 cells | Trace amine-associated receptor 1 (Homo sapiens), Q96RJ0 | antagonist | inhibition, % at 3 µM | 360,000 tested, 1.5% active;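 active = inhibition above a per-plate cutoff, the mean inhibition of test compounds on that plate plus 3 SD, cut at about 49% in these data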;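 note: 0% = DMSO plus EC80 beta-PEA response and 100% = DMSO alone without agonist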
#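 Test system – hTAAR1-expressing CHO RD-HGA16 cells, Gα16-coupled · Reagent – β-PEA at EC80 concentration, post-compound challenge · Compound dosing – 3 µM, single point · Timing – 140 s kinetic read after compound, 140 s after agonist · Detection – Fluo-8 intracellular calcium dye fluorescence, real-time kinetic reads · Control set – DMSO and EC80 PEA controls · Repeats – n of 1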
# zfTRPN1 agonist: zebrafish TRPN1 channel agonists, primary screen, cell-based, HEK293, calcium fluorescence. transient receptor potential cation channel N1 (TRPN1/NompC), Danio rerio. activation, % at 3 µM. HEK293 zebrafish TRPN1-YFP, Fluo-8 calcium fluorescence; 100% = response to 87 µM carbachol. 220,000 tested, 0.18% active;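 active = activation above its plate's cutoff, the mean activation of test wells on that plate plus 3 SD, cut at about 19% in these data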;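 note: 0% = DMSO alone and 100% = 87 µM carbachol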
#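 System: zebrafish TRPN1-YFP in HEK293 cells / Dosing: 3 µM single point / Timing: dye loading 1 h at 37 °C, then 30 min room temperature / Signal: Fluo-8 calcium fluorescence, excitation 470-495 nm, emission 515-575 nm / Read-out basis: percent activation from peak over basal fluorescence ratio, control-normalized / Control set: high carbachol 87 µM, low DMSO alone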
# TAAR1 ag: human TAAR1 agonists, primary screen, Fluo-8 calcium fluorescence, CHO RD-HGA16 cells | Trace amine-associated receptor 1 (Homo sapiens), Q96RJ0 | vehicle wells 0%, saturating PEA agonist 100% | activation, % at 3 µM | 360,000 tested, 0.99% active;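 active = activation above the mean activation of all test compounds in the run plus 3 SD, cut at about 38% in these data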
#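 Assay system: CHO-derived RD-HGA16 cells with stable Gα16 and human TAAR1; timing: 17-24 h seeding, 75 min 37 °C dye, 30 min RT; read-out: % activation from peak over basal fluorescence ratio, DMSO-to-PEA scaled; measured by: kinetic Fluo-8 calcium fluorescence; benchmarks: low control DMSO, high control PEA (EC100); doses: 3 µM single concentration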
# An asterisk follows results filed as active; · = not tested or not shown.
SMILES,GPR7 antagonist,TRPML3 agonist,LANA-H2B inh,TAAR1 antagonist,zfTRPN1 agonist,TAAR1 ag
C=CC[C@@H](CC(=O)N[C@H](CO)Cc1ccccc1)C(=O)N[C@@H](COC(=O)[C@@H](CC=C)CC(=O)OC(C)(C)C)Cc1ccccc1,·,·,-125.9,38.1,·,7.4
Cc1ccc([C@H]2C(C(=O)O)=CCN2S(=O)(=O)c2ccc(C)cc2)cc1,·,·,·,-17.6,·,2.3
CC1=C(C(=O)N(C(C)C)C(C)C)CC(CC(=O)NCCc2ccccn2)C(=O)N1Cc1ccc(F)cc1 (stereo not given),·,·,·,-36.4,·,37.8*
C[C@H]1CN([C@@H](C)CO)C(=O)c2cccc(NC(=O)Nc3ccc(C(F)(F)F)cc3)c2O[C@@H]1CN(C)S(=O)(=O)c1ccc(Cl)cc1,·,·,14.8*,14.5,·,16.5
Cc1c(CCO)c(=O)[nH]n1S(=O)(=O)c1ccc(F)cc1,9.1,·,14.0*,-17.2,·,1.2
O=C(O)c1ccccc1Nc1ccc([N+](=O)[O-])c2nonc12,-4.7,·,-3.0,·,·,·
Cc1c(NC(=O)c2cc(-c3cccs3)on2)c(=O)n(-c2ccccc2)n1C,-1.2,1.0,174.6*,·,0.5,·
COc1ccccc1N1CCN(S(=O)(=O)c2ccc(F)cc2)CC1,-5.2,1.7,-0.5,3.0,-1.9,38.1*
CCC(=O)Oc1c(S(=O)(=O)c2ccc(C)cc2)c(C)nn1C(C)(C)C,7.5,4.2,-1.8,5.3,-1.2,7.0
CCc1ccc(NC(=O)C(C)Nc2ccc(S(=O)(=O)NC(C)=O)cc2)cc1 (stereo not given),-0.3,0.3,15.5*,3.5,1.3,3.2
COCc1cc(N2CCN(C(=O)OC(C)(C)C)C[C@H]2C)ccc1Br,·,·,·,-11.5,·,-1.5
O=C(Cc1cccs1)N=Nc1c(O)[nH]c2ccccc12,3.6,-1.0,2.0,-12.3,-0.3,5.8
O=C(CNC(=O)N1CC(=O)Nc2ccccc21)NCCc1ccc(Cl)cc1,-1.1,·,16.7*,-11.5,·,9.3
Cc1cc(C(=O)N/N=C/c2c(C)[nH]c3ccccc23)n[nH]1,-8.3,0.5,-3.7,-36.1,1.8,10.7
O=C(Nc1ccc(F)c(Cl)c1)C1Cc2c(-c3ccccc3Oc3ccccc3)ccnc2O1 (stereo not given),·,·,·,13.5,·,1.0
CCC1(C)OC(=O)N2CCc3c(C)[nH]c4c(C)ccc(c34)C21C (stereo not given),17.8*,0.5,-0.1,-10.6,1.1,0.8
CCOC(=O)N[C@H](C(=O)N1CCC[C@H]1C(=O)NC1CCCC1)C1CCCCC1,·,·,·,-4.7,·,1.8
COc1ccc(C2=Nn3c(nnc3-c3ccccc3F)SC2)cc1OC1CCOC1 (stereo not given),·,·,5.5,28.0,·,7.0
COc1ccc(NC(=O)c2cc(-c3ccccn3)nc3ccccc23)c(OC)c1,·,·,4.2,54.4*,·,13.8
O=C(C(=O)N1CCN(S(=O)(=O)c2ccccc2)CC1)c1cccc(C(F)(F)F)c1,·,·,·,-6.0,·,0.7
CCCCC[C@@H]1C=C(C(=O)O)[C@H](c2ccc(Cl)c(Cl)c2)N1S(=O)(=O)c1ccc(C)cc1,·,·,120.0*,14.9,·,3.3
COC(=O)CC(=O)CC(NS(=O)(=O)c1ccc(C)cc1)c1ccccc1 (stereo not given),·,·,·,-17.1,·,1.2
O=C(c1cc[n+]([O-])cc1)N1CCCC(N2CCN(c3cccc(C(F)(F)F)c3)CC2)C1 (stereo not given),-7.0,·,21.0*,-30.0,·,1.1
Cc1ccsc1/C=C(\C(=O)c1ccc(OC(C)C)cc1)c1nc2ccccc2o1,-14.8,0.8,11.3*,-0.9,1.5,2.7
O=C(NC1CCCCC1)C(c1ccco1)N(Cc1cccs1)C(=O)Cn1nnc2ccccc21 (stereo not given),21.6*,0.1,0.2,20.2,-0.8,8.1
SMILES,GPR7 antagonist,TRPML3 agonist,LANA-H2B inh,TAAR1 antagonist,zfTRPN1 agonist,TAAR1 ag
CCN1/C(=C/C=C/c2sc3ccccc3[n+]2CC)Sc2ccccc21,·,·,-39.5,·,·,·
CC(C)CN(CC(C)C)CC(O)COc1ccccc1Br (stereo not given),-5.7,2.5,-2.9,-3.9,-1.8,5.8
CC(=O)Nc1cccc(-c2cc(NC=O)c3ncc(-c4ccc(C(C)=O)cc4)n3c2)c1,·,·,·,43.3,·,12.5
CC(=O)Nc1ccc(Sc2ncccc2C(=O)Nc2cc(Cl)cc(Cl)c2)cn1,-3.5,0.5,-0.3,32.8,1.8,31.5
CCOC(=O)/C(=C/C=C1\Sc2ccccc2N1CC)C(C)=O,10.7,22.6*,-7.2,·,51.1*,·
COc1cc(/C=N/NC(=O)c2cccc(NC(=O)c3ccccc3C)c2)ccc1O,6.3,·,2.0,61.3*,·,15.3
CCN1C(=O)/C(=C/C=C2/SCCN2C)SC1=S,0.7,2.6,1.1,6.5,3.9,38.9*
Cc1cc(C)n(C(=O)c2cccc(S(=O)(=O)N3CCCC3)c2)n1,20.8*,0.0,-6.9,25.9,-1.9,1.2
CC1(C(=O)Nc2ccc3c(c2)OCCO3)CN(S(C)(=O)=O)CC(=O)N1CCc1ccccc1F (stereo not given),·,·,·,-0.1,·,4.9
COCCNC(=S)N(C)[C@H]1C[C@H]2c3[nH]c4c(-c5ccccc5)cccc4c3CCN2C[C@H]1[C@H](C)O,·,·,·,-5.9,·,3.3
CC(=O)Nc1ccc(S(=O)(=O)N2CCN(S(=O)(=O)N3CCCCCC3)CC2)cc1,19.2*,0.4,-1.2,2.9,-0.6,23.3
COc1ccc(N(C(=O)c2cnccn2)C(C(=O)NCc2ccccc2)c2ccc(O)cc2)cc1 (stereo not given),-2.9,·,-4.4,-15.4,·,0.1
CC(=O)Nc1ccc(NC(=O)c2ccc(Cl)c(S(=O)(=O)N3CCc4ccccc43)c2)cc1,·,·,·,14.6,·,19.4
COc1cc(/C=C/c2ccc3cccc(OC)c3n2)c(O)c([N+](=O)[O-])c1,-3.0,0.8,12.5,-6.4,0.2,6.7
COc1ccc(-n2nc3c(c2NC(=O)CCCl)CSC3)cc1,-6.5,·,2.6,-21.2,·,-0.1
O=C(CN1C(=O)C2CC=CCC2C1=O)Nc1nc(-c2ccc(F)cc2)cs1 (stereo not given),·,·,10.5,51.1*,·,28.2
Cc1cc(OC2CCCCC2)nc(NCc2ccccc2)n1,0.5,-0.7,-0.4,-19.0,-2.5,2.2
CCC1Sc2ccc(S(=O)(=O)CCC(=O)Nc3ccc(NC(C)=O)cc3)cc2NC1=O (stereo not given),4.0,·,7.7,-3.8,·,-0.3
